According to ChEMBL document CHEMBL1148671, “Synthesis and antibacterial activity of C12 des-methyl ketolides” (2006):
Converted amounts (≈) assume the structure as drawn.

What was measured:
Type in all cases: functional
[1] = tested on: Streptococcus pneumoniae; test: Antibacterial activity against erythromycin-resistant Streptococcus pneumoniae mef 5654 by broth microdilution method
[2] = tested on: Streptococcus pneumoniae; test: Antibacterial activity against erythromycin-resistant Streptococcus pneumoniae mef S 3427 by broth microdilution method
[3] = tested on: Haemophilus influenzae; test: Antibacterial activity against Haemophilus influenzae 49247 by broth microdilution method
In short: (§1)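 In vitro activity was read as the minimum inhibitory concentration (MIC) by broth microdilution and reported in μg/mL. The S. pneumoniae panel included erythromycin-resistant strains carrying mef or erm genes. Telithromycin and clarithromycin were run as comparators in every assay.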

[4] = tested on: Haemophilus influenzae; test: Antibacterial activity against Haemophilus influenzae 2762 by broth microdilution method; in short: as §1
[5] = tested on: Enterococcus faecalis; test: Antibacterial activity against Enterococcus faecalis 29212 by broth microdilution method; in short: as §1
[6] = tested on: Enterococcus faecalis; test: Antibacterial activity against Enterococcus faecalis bc11148-2 by broth microdilution method; in short: as §1
[7] = tested on: Streptococcus pyogenes; test: Antibacterial activity against Streptococcus pyogenes 8668 by broth microdilution method; in short: as §1
[8] = tested on: Streptococcus pneumoniae; test: Antibacterial activity against Streptococcus pneumoniae 49619 by broth microdilution method; in short: as §1
[9] = tested on: Staphylococcus aureus; test: Antibacterial activity against Staphylococcus aureus 29213 by broth microdilution method; settings: ATCC29213; in short: as §1
[10] = tested on: Staphylococcus aureus; test: Antibacterial activity against Staphylococcus aureus 33591 by broth microdilution method; in short: as §1
[11] = tested on: Staphylococcus epidermidis; test: Antibacterial activity against Staphylococcus epidermidis 14990 by broth microdilution method; in short: as §1
[12] = tested on: Staphylococcus epidermidis; test: Antibacterial activity against Staphylococcus epidermidis f50654 by broth microdilution method; in short: as §1
[13] = tested on: Streptococcus pneumoniae; test: Antibacterial activity against Streptococcus pneumoniae 297-749 by broth microdilution method; in short: as §1
[14] = tested on: Streptococcus pneumoniae; test: Antibacterial activity against Streptococcus pneumoniae 280-962 by broth microdilution method; in short: as §1
[15] = tested on: Streptococcus pneumoniae; test: Antibacterial activity against erythromycin-resistant Streptococcus pneumoniae erm 6849 by broth microdilution method

Row | Structure (SMILES) | MIC [1] | MIC [2] | MIC [3] | MIC [4] | MIC [5] | MIC [6] | MIC [7] | MIC [8] | MIC [9] | MIC [10] | MIC [11] | MIC [12] | MIC [13] | MIC [14] | MIC [15]
1 | CC[C@H]1OC(=O)[C@H](C)C(=O)[C@H](C)[C@@H](O[C@@H]2O[C@H](C)C[C@H](N(C)C)[C@H]2O)[C@](C)(OC)C[C@@H](C)C(=O)[C@H](C)[C@@H]2[C@@H]1OC(=O)N2CCCCc1ncc(-c2ccccc2)s1 | 1.56 µg/mL (≈ 1.92 µM) | 0.1 µg/mL (≈ 0.123 µM) | 12.5 µg/mL (≈ 15.4 µM) | 3.13 µg/mL (≈ 3.84 µM) | 0.4 µg/mL (≈ 0.491 µM) | 6.25 µg/mL (≈ 7.68 µM) | 0.2 µg/mL (≈ 0.246 µM) | ≤ 0.05 µg/mL | 0.78 µg/mL (≈ 0.958 µM) | > 50 µg/mL | 0.78 µg/mL (≈ 0.958 µM) | 0.4 µg/mL (≈ 0.491 µM) | ≤ 0.05 µg/mL | ≤ 0.05 µg/mL | 25 µg/mL (≈ 30.7 µM)
2 | CC[C@H]1OC(=O)[C@H](C)C(=O)[C@H](C)[C@@H](O[C@@H]2O[C@H](C)C[C@H](N(C)C)[C@H]2O)[C@](C)(OC)C[C@@H](C)C(=O)[C@H](C)[C@@H]2[C@@H]1OC(=O)N2CCCCc1cnc2ccccc2c1 | 0.2 µg/mL (≈ 0.256 µM) | 0.1 µg/mL (≈ 0.128 µM) | 6.25 µg/mL (≈ 7.99 µM) | 1.56 µg/mL (≈ 1.99 µM) | 0.1 µg/mL (≈ 0.128 µM) | 12.5 µg/mL (≈ 16 µM) | ≤ 0.05 µg/mL | ≤ 0.05 µg/mL | 0.4 µg/mL (≈ 0.512 µM) | > 50 µg/mL | 0.2 µg/mL (≈ 0.256 µM) | 0.4 µg/mL (≈ 0.512 µM) | ≤ 0.05 µg/mL | ≤ 0.05 µg/mL | 0.4 µg/mL (≈ 0.512 µM)
3 | CC[C@H]1OC(=O)[C@H](C)C(=O)[C@H](C)[C@@H](O[C@@H]2O[C@H](C)C[C@H](N(C)C)[C@H]2O)[C@](C)(OC)C[C@@H](C)C(=O)[C@H](C)[C@@H]2[C@@H]1OC(=O)N2CCCCc1ccc(-c2cccnc2)s1 | 0.4 µg/mL (≈ 0.491 µM) | 0.1 µg/mL (≈ 0.123 µM) | 12.5 µg/mL (≈ 15.4 µM) | 3.13 µg/mL (≈ 3.84 µM) | ≤ 0.05 µg/mL | 25 µg/mL (≈ 30.7 µM) | ≤ 0.05 µg/mL | ≤ 0.05 µg/mL | 0.2 µg/mL (≈ 0.246 µM) | 50 µg/mL (≈ 61.4 µM) | 0.2 µg/mL (≈ 0.246 µM) | 0.1 µg/mL (≈ 0.123 µM) | ≤ 0.05 µg/mL | ≤ 0.05 µg/mL | 6.25 µg/mL (≈ 7.68 µM)
4 | CC[C@H]1OC(=O)[C@H](C)C(=O)[C@H](C)[C@@H](O[C@@H]2O[C@H](C)C[C@H](N(C)C)[C@H]2O)[C@](C)(OC)C[C@@H](C)C(=O)[C@H](C)[C@@H]2[C@@H]1OC(=O)N2CCCCc1ccc2ccccc2n1 | 0.2 µg/mL (≈ 0.256 µM) | – | 3.13 µg/mL (≈ 4 µM) | – | ≤ 0.05 µg/mL | 3.13 µg/mL (≈ 4 µM) | ≤ 0.05 µg/mL | ≤ 0.05 µg/mL | 0.4 µg/mL (≈ 0.512 µM) | > 50 µg/mL | 0.2 µg/mL (≈ 0.256 µM) | 0.2 µg/mL (≈ 0.256 µM) | ≤ 0.05 µg/mL | ≤ 0.05 µg/mL | 25 µg/mL (≈ 32 µM)
5 | CC[C@H]1OC(=O)[C@H](C)C(=O)[C@H](C)[C@@H](O[C@@H]2O[C@H](C)C[C@H](N(C)C)[C@H]2O)[C@](C)(OC)C[C@@H](C)C(=O)[C@H](C)[C@@H]2[C@@H]1OC(=O)N2CCCCn1cnc(-c2ccc(Cl)nc2)c1 | 0.78 µg/mL (≈ 0.937 µM) | 0.1 µg/mL (≈ 0.12 µM) | 6.25 µg/mL (≈ 7.51 µM) | 1.56 µg/mL (≈ 1.87 µM) | ≤ 0.05 µg/mL | 0.4 µg/mL (≈ 0.481 µM) | ≤ 0.05 µg/mL | ≤ 0.05 µg/mL | 0.2 µg/mL (≈ 0.24 µM) | > 50 µg/mL | 0.1 µg/mL (≈ 0.12 µM) | 0.2 µg/mL (≈ 0.24 µM) | ≤ 0.05 µg/mL | ≤ 0.05 µg/mL | 0.4 µg/mL (≈ 0.481 µM)
6 | CC[C@H]1OC(=O)[C@H](C)C(=O)[C@H](C)[C@@H](O[C@@H]2O[C@H](C)C[C@H](N(C)C)[C@H]2O)[C@](C)(OC)C[C@@H](C)C(=O)[C@H](C)[C@@H]2[C@@H]1OC(=O)N2CCCCn1ccc2ccccc21 | 0.2 µg/mL (≈ 0.26 µM) | – | 6.25 µg/mL (≈ 8.12 µM) | – | 0.1 µg/mL (≈ 0.13 µM) | > 50 µg/mL | ≤ 0.05 µg/mL | ≤ 0.05 µg/mL | 0.4 µg/mL (≈ 0.519 µM) | > 50 µg/mL | 0.2 µg/mL (≈ 0.26 µM) | 0.4 µg/mL (≈ 0.519 µM) | ≤ 0.05 µg/mL | ≤ 0.05 µg/mL | 6.25 µg/mL (≈ 8.12 µM)
7 | CC[C@H]1OC(=O)[C@H](C)C(=O)[C@H](C)[C@@H](O[C@@H]2O[C@H](C)C[C@H](N(C)C)[C@H]2O)[C@](C)(OC)C[C@@H](C)C(=O)[C@H](C)[C@@H]2[C@@H]1OC(=O)N2CCCCn1ccc2ncccc21 | 0.2 µg/mL (≈ 0.259 µM) | – | 1.56 µg/mL (≈ 2.02 µM) | 0.78 µg/mL (≈ 1.01 µM) | 0.1 µg/mL (≈ 0.13 µM) | 6.25 µg/mL (≈ 8.11 µM) | ≤ 0.05 µg/mL | ≤ 0.05 µg/mL | 0.2 µg/mL (≈ 0.259 µM) | > 50 µg/mL | 0.4 µg/mL (≈ 0.519 µM) | 0.4 µg/mL (≈ 0.519 µM) | ≤ 0.05 µg/mL | ≤ 0.05 µg/mL | 0.2 µg/mL (≈ 0.259 µM)
8 | CC[C@H]1OC(=O)[C@H](C)C(=O)[C@H](C)[C@@H](O[C@@H]2O[C@H](C)C[C@H](N(C)C)[C@H]2O)[C@](C)(OC)C[C@@H](C)C(=O)[C@H](C)[C@@H]2[C@@H]1OC(=O)N2CCCCn1cnc(-c2ccccc2)c1 | 0.2 µg/mL (≈ 0.251 µM) | – | 3.13 µg/mL (≈ 3.93 µM) | – | 0.1 µg/mL (≈ 0.125 µM) | > 50 µg/mL | ≤ 0.05 µg/mL | ≤ 0.05 µg/mL | 0.2 µg/mL (≈ 0.251 µM) | > 50 µg/mL | 0.1 µg/mL (≈ 0.125 µM) | 0.2 µg/mL (≈ 0.251 µM) | ≤ 0.05 µg/mL | ≤ 0.05 µg/mL | 0.78 µg/mL (≈ 0.979 µM)
